Compound activity (PubChem BioAssay)
RORa activator: activates the human nuclear receptor RORA | CHO-K1 Gal4-RORA LBD luciferase reporter, luminescence; percent increase over mock-subtracted basal signal | AID 560 | activation, % at 10 µM | 65,000 compounds, 1.5% hits;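 active = activation above the mean of all tested compounds plus 3 SD, cut at about 49% in these data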;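 note: 0% = DMSO-treated RORA cells and 100% = added signal equal to DMSO minus mock-transfected cells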
Cdc25B block: inhibitors of human Cdc25B phosphatase | P30305 | recombinant Cdc25B, OMFP fluorescence Ex485/Em525 | inhibition, %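 (compounds tested at 10 µM final in the well)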 | 65,000 compounds, 0.1% hits | AID 368; in the data active = inhibition above about 50%
MKP-1 inh: inhibitors of human MKP-1 phosphatase; 65,000 compounds, 0.15% hits; recombinant MKP-1, OMFP hydrolysis fluorescence; inhibition, %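 (compounds tested at a single concentration somewhere between 10 and 100 µM)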;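 active = inhibition above about 50%, limit read from the data; inconclusive = inhibition over screen mean plus 3 SD, below that limit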;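 note: 0% = DMSO max control wells and 100% = wells with enzyme stopped by NaOH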
Target sequence (P28562 whole entry, looked up): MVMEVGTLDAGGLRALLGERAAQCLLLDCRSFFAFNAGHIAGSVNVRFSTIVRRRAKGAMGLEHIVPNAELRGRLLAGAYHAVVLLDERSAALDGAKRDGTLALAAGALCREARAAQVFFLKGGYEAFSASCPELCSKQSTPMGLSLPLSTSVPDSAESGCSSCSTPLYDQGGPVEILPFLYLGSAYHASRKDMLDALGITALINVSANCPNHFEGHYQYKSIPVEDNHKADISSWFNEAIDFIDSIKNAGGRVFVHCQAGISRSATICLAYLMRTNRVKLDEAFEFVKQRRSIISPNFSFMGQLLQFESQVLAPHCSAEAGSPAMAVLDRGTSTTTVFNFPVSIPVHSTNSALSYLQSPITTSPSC
JNK3 inh: inhibitors of human JNK3 kinase. P53779. 60,000 compounds, 0.61% hits. inhibition, % at 8 µM. AID 746. purified JNK3 kinase activity, HTS; in the data active = inhibition above about 17%;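 note: 0% = DMSO and 100% = reference inhibitor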
SF1 activator: SF-1 (human) activation. CHO-K1 Gal4-SF-1 LBD luciferase reporter; % increase over DMSO SF-1-specific signal. activation, % at 10 µM. Q13285. 65,000 compounds, 1.9% hits;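 active = activation above the mean activation of all tested compounds plus 3 SD, cut at about 50% in these data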
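Test system: CHO-K1 cells with Gal4–hSF-1 LBD chimera plus Gal4-driven luciferase; Input: 4,000 cells/well; Compound: 10 µM only; Times: 20 h compound treatment, 37 °C; Measured by: steady-glow luciferase luminescence, read after 15 min reagent incubation; Measure: percent activation versus DMSO; Control set: DMSO and mock-transfected background; Replicates: one test per compound.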
Hsp90 block: displaces geldanamycin probe from tumor Hsp90; P07900; NCI-N417 lysate Hsp90, Cy3B-geldanamycin FP displacement; inhibition, % at 30 µM; 64,000 compounds, 0.35% hits;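 active = inhibition above 50%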;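 note: 0% = tracer plus lysate wells and 100% = tracer alone without lysate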
Redox 05 DTT: generates H2O2 by redox cycling in 0.5 mM DTT; shares compounds with Cdc25B block; cell-free redox cycling H2O2 generation; EC50, µM; 30 compounds, 50% hits; AID 682; in the data active = EC50 below about 30 µM
Redox 1 DTT: redox cycling H2O2 generation, Cdc25B counter-screen. 30 tested, under 10 active. EC50, µM. shares compounds with Cdc25B block. cell-free redox cycling H2O2 generation, 1 mM DTT; in the data active = EC50 below about 50 µM
Redox H2O2: counter-screen for MKP-1 and MKP-3 probes: redox cycling H2O2 generation | shares compounds with MKP-1 inh | DTT, phenol red/HRP | EC50, µM | 60 tested, under 10 active | AID 672; call rule not given here
An asterisk follows results filed as active; u = inconclusive; x = no result given. An excerpt weighted towards active compounds, which were near 3.4% of everything screened.

SMILES | RORa activator | Cdc25B block | MKP-1 inh | JNK3 inh | SF1 activator | Hsp90 block | others
COc1ccc(-c2noc(-c3cccc(Cl)c3)n2)cc1OC | 13 | 1 | 19 | x | 14 | -4
COc1cc(NC(C)CCCNC(C)C)c2ncccc2c1OC (configuration not stated) | x | x | x | x | x | 36
Cn1c(C(=O)NC2CCCC2)cc2c(=O)n(C)c3ccccc3c21 | 4 | 6 | 15 | 7 | -16 | -4
CCCSc1nnc(NC(=O)c2sc3nc(-c4cccs4)ccc3c2N)s1 | 3 | 20 | 53* | -3 | 5 | -2 | Redox H2O2=>50
CC(C)(C)n1ncc2c(=O)n(CC(=O)NCc3ccccc3)cnc21 | 56* | -10 | -9 | -6 | 78* | 1
COc1cccc2c1C(=O)c1c(O)c3c(c(O)c1C2=O)C[C@@](O)(C(=O)CO)C[C@@H]3O[C@H]1C[C@H](N)[C@H](O)[C@H](C)O1 | -63 | -17 | -16 | -12 | -80 | 73*
CCCCCNC(=O)c1ccc2c(=O)[nH]c3c(C(=O)NCC4CCCO4)sc(=S)n3c2c1 (configuration not stated) | 9 | -4 | 55* | -3 | -5 | -6 | Redox H2O2=>50
O=C(Nc1ccc2nc(-c3ccco3)c(-c3ccco3)nc2c1)N1CCCCCC1 | -23 | 51* | 51* | 5 | 4 | 9 | Redox 05 DTT=>50;Redox 1 DTT=>50;Redox H2O2=>50
CCOc1ccc(OCC)c(NC(=O)CSc2nc3c(c(=O)n(C)c(=O)n3C)n2C)c1 | 4 | -10 | -14 | 4 | 6 | -3
Cc1cc(C)n(CCCNCC(O)c2ccccc2)n1 (configuration not stated) | -23 | -5 | -9 | -2 | 1 | -2
CCOC(=O)C(C(=O)OCC)c1cc(Br)c2noc3c2c1C(=O)c1ccccc1-3 | -26 | 62* | 32 | x | -23 | x | Redox 05 DTT=26*;Redox 1 DTT=46*
O=C(NCCSCc1ccco1)Nc1cccc(Cl)c1 | 13 | -22 | 0 | -3 | 11 | -7
O=C(CCN1C(=O)c2ccccc2C1=O)Nc1ccc(-c2cn3ccsc3n2)cc1 | 18 | 3 | 32 | 3 | 65* | -5
O=c1[nH]c(=O)n(CCOc2ccc(Cl)cc2)cc1Br | -3 | -1 | 6 | 5 | -12 | -2
CC(C)OCCCn1c(=N)c(C(N)=S)cc2c(=O)n3ccccc3nc21 | -28 | 8 | -9 | 3 | -11 | -9
CCC(=O)Nc1ccc(S(=O)(=O)c2ccc(NC(=O)CC)cc2)cc1 | 1 | -4 | 17 | 3 | 10 | -2
COc1cc(C(O)CO)ccc1OS(=O)(=O)O (configuration not stated) | x | x | x | x | x | -2
COc1ccc(Cl)cc1C(=O)CSc1nc(N)cc(N)n1 | -8 | -12 | -17 | 6 | 17 | -2
O=C(O)COc1ccc2c(c1)OCCO2 | -13 | 22 | 9 | 6 | -7 | -2
COc1ccccc1-c1nc(-c2ccncc2)no1 | 58* | 5 | 19 | -4 | 10 | -7
CCCCN(CC)S(=O)(=O)N1CCC(C(=O)NCc2ccc(F)cc2)CC1 | -9 | -6 | 14 | -9 | 2 | -3
CSC(=NC1CCCCC1)NS(=O)(=O)c1ccccc1 | -4 | 3 | 3 | x | -9 | x
COc1cc(NCCCC(C)O)c2ncccc2c1 (configuration not stated) | x | x | x | x | x | 1
CC(=O)[C@@H]1[C@@H]2C(=O)N(c3ccc(F)c(Cl)c3)C(=O)[C@@H]2C2c3ccccc3C=CN21 (some centres not stated) | -6 | 14 | 20 | -1 | -12 | -7 | Redox H2O2=>50
CCn1c(SCC(=O)Nc2ccc3c(c2)c2ccccc2n3CC)nnc1-c1ccco1 | -8 | 24 | 64* | -8 | -18 | -3 | Redox H2O2=>50
SMILES | RORa activator | Cdc25B block | MKP-1 inh | JNK3 inh | SF1 activator | Hsp90 block | others
Nc1c(N2CCCC2)cc(Cl)c2nonc12 | 3 | 5 | 72* | 0 | -4 | -6 | Redox H2O2=>50
CS(=O)(=O)c1ccc2nc(NC(=O)C3COc4ccccc4O3)sc2c1 (configuration not stated) | 7 | 1 | 29 | -6 | 52* | -3
CN1CCCN(C(=O)Cc2c(Cl)cccc2Cl)c2nc3ccccc3nc21 | -10 | -1 | 21 | -3 | -14 | -3
C=CCn1c(SCC(=O)OC)nc2sc3c(c2c1=O)CCN(C)C3 | 11 | -27 | -12 | -9 | 8 | -9
C=CCSc1n[nH]c(-c2ccc(OCCC)cc2)n1 | 62* | -2 | 2 | 2 | 55* | 0
COc1ccc2nc(NCc3ccccc3)[nH]c2c1 | 52* | -2 | -32 | -5 | 36 | 2
COCCn1c(SCc2nc3sc(C(=O)OC)c(C)c3c(=O)[nH]2)nc2ccccc21 | 4 | 2 | 38 | -1 | -10 | -10
COc1cc(NCCCC(C)N)c2ncccc2c1 (configuration not stated) | 0 | 10 | -7 | -10 | -3 | 97*
Cc1ccc2c(c1C)NC(C(=O)O)C1CC=CC21 (configuration not stated) | 11 | 53* | u | 3 | -6 | -17 | Redox 05 DTT=>50;Redox 1 DTT=>50
O=C(NCC1CCCO1)c1ccc(/C=N/O)nc1 (configuration not stated) | 14 | 27 | -11 | 2 | -4 | 4
O=C(COC(=O)c1ccc(Br)o1)Nc1ccc(S(=O)(=O)N2CCCC2)cc1 | -15 | 3 | -8 | 2 | -5 | -1
COc1ccc(Br)cc1/C=c1\sc2nc(-c3ccco3)nn2c1=O | -14 | 61* | 58* | 1 | 2 | -12 | Redox 05 DTT=>50;Redox 1 DTT=>50;Redox H2O2=>50
Cc1ccccc1Nc1cc2ccccc2c(=O)[nH]1 | -1 | 81* | 8 | -1 | -14 | 79* | Redox 05 DTT=>50;Redox 1 DTT=>50
O=C(Nc1ccncc1)Nc1ccccn1 | -2 | -9 | 3 | x | 6 | 4
N#Cc1c(N)sc(=S)c2c1CCN(Cc1ccccc1)C2 | -3 | 102* | 100* | 8 | 10 | -3 | Redox 05 DTT=13*;Redox 1 DTT=24*;Redox H2O2=35*
Cc1cccc(NC(=O)c2cc(NC(=O)C3CCCCC3C(=O)O)ccc2N2CCCCC2)c1 (configuration not stated) | 3 | 10 | 65* | -7 | 24 | -4 | Redox H2O2=>50
COC(=O)CN(c1ccc(F)cc1)S(=O)(=O)c1ccc2c(c1)OCCO2 | 16 | -7 | -1 | -4 | 0 | -2
COC(=O)CCN(C(=O)C1C2CC3CC(C2)CC1C3)c1ccccn1 (configuration not stated) | -12 | -22 | -4 | 3 | -11 | -3
CC(=O)Nc1ccc(S(=O)(=O)N2CCN(c3cccc(C)c3C)CC2)cc1 | -2 | -22 | 39 | 1 | 31 | -1
